Converted amounts (≈) assume the structure as drawn. The source made the active and inactive calls. No cut-off for these calls is given here.
Assays:
[1] = target: Mitogen-activated protein kinase 14 (Homo sapiens, UniProt Q16539); test: Inhibition of p38alpha (unknown origin) by competition binding assay
[2] = target: Diacylglycerol kinase alpha (Mus musculus, UniProt O88673); test: Inhibition of mouse DGK alpha by ADP-Glo assay
MDA-MB-231 = test: Antiproliferative activity against human MDA-MB-231 cells assessed as inhibition of cell viability measured for 3 to 5 days by alamar blue staining based assay; type: functional
Homo sapiens = species: Homo sapiens; test: Inhibition of PRC2 (unknown origin)
[3] = target: Dual specificity tyrosine-phosphorylation-regulated kinase 1A (Homo sapiens, UniProt Q13627); test: Inhibition of human DYRK1a
[4] = target: Platelet-derived growth factor receptor beta (Homo sapiens, UniProt P09619); test: Inhibition of PDGFR beta (unknown origin)
[5] = target: Mitotic checkpoint serine/threonine-protein kinase BUB1 (Homo sapiens, UniProt O43683); test: Inhibition of Bub1 (unknown origin) in presence of ATP
[6] = target: Histone-lysine N-methyltransferase NSD3 (Homo sapiens) (UniProt Q9BZ95); test: Inhibition of NSD3 (unknown origin)
[7] = target: Interleukin-1 receptor-associated kinase 1 (Homo sapiens, UniProt P51617); test: Inhibition of IRAK1 (unknown origin) in presence of ATP
[8] = Cytotoxicity against human MCF-10A cells assessed as inhibition of cell viability measured for 3 to 5 days by alamar blue staining based assay; type: toxicity
[9] = target: T1, Histone-lysine N-methyltransferase SMYD3 (Homo sapiens) (UniProt Q9H7B4); test: Binding affinity to recombinant human SMYD3 expressed in Escherichia coli assessed as change in entropy at 0.3 mM by isothermal titration calorimetry
T1 sequence (whole entry): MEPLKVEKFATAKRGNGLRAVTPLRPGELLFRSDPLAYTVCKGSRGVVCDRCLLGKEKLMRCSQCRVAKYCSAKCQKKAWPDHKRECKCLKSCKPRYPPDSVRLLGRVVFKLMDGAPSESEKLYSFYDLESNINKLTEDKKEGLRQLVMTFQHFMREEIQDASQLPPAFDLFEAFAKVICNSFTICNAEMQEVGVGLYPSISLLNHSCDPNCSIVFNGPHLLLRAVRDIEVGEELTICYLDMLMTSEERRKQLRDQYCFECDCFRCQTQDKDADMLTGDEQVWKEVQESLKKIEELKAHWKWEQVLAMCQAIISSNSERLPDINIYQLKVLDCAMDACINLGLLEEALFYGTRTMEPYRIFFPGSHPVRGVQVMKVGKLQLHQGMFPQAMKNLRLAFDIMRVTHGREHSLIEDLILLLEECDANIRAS
Method in brief: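 Syringe held compound at 0.3 mM in 20 mM HEPES pH 7.4, 150 mM NaCl, 0.005% Tween 20, 2.5% DMSO; eight 4 µL injections at 180 s intervals into SMYD3.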

[10] = target: Histone-lysine N-methyltransferase, H3 lysine-36 specific (Homo sapiens) (UniProt Q96L73); test: Inhibition of NSD1 (unknown origin)
[11] = target: DNMT3A2/3L complex (Homo sapiens) (UniProt Q9Y6K1+Q9UJW3); test: Inhibition of DNMT3A/DNMT3L (unknown origin); type: protein-complex assay
[12] = target: T2, Histone-lysine N-methyltransferase SMYD3 (Homo sapiens, UniProt Q9H7B4); test: Binding affinity to biotinylated SMYD3 (unknown origin) assessed as dissociation constant using S-adenosyl-l-methionine as substrate by surface plasmon resonance analysis
T2 sequence (Q9H7B4 whole entry): T1 sequence (whole entry)
Method in brief: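 Biotinylated SMYD3 (aa 1–428) captured (~4700 RU) on streptavidin chip, empty reference flow cell; 25 °C; running buffer 20 mM HEPES pH 7.4, 150 mM NaCl, 3 mM EDTA, 0.05% Tween-20, 2% DMSO, plus 50 µM SAM. Single-cycle kinetics, five concentrations 25–2000 nM, 60 s contact, 300 s dissociation, 30 µL/min; triplicate.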

[13] = target: DNMT3B-DNMT3L complex (Homo sapiens) (UniProt Q9UBC3+Q9UJW3); test: Inhibition of DNMT3B/DNMT3L (unknown origin); type: protein-complex assay
SUD4 = test: Antiproliferative activity against human SU-DHL-4 cells assessed as inhibition of cell viability measured for 3 to 5 days by alamar blue staining based assay; type: functional
[14] = target: NUAK family SNF1-like kinase 1 (Homo sapiens, UniProt O60285); test: Inhibition of NUAK1 (unknown origin) in presence of ATP
[15] = target: Histone-lysine N-methyltransferase KMT5B (Homo sapiens) (UniProt Q4FZB7); test: Inhibition of SUV420H1 (unknown origin)
[16] = test system: Histone-lysine N-methyltransferase SMYD3 (Homo sapiens), Q9H7B4 [UNDEFINED MUTATION]; test: (§1) Inhibition of SMYD3 catalytic inactive mutant co-expressed with HA-tagged MAP3K2 transfected in human HeLa cells assessed as reduction of MAP3K2-K260me3 level incubated for 20 hrs by Western blotting analysis; type: cell-based
Method in brief: (§2)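 After 4 h, compound or DMSO for 20 h. Lysates immunoblotted for MAP3K2-K260me3 (in-house antibody), HA, SMYD3 and MAP3K2 with infrared secondaries. K260me3 signal normalized to HA; three technical replicates, mean ± SEM, nonlinear fit.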

[17] = target: Histone-lysine N-methyltransferase SMYD3 (Homo sapiens, UniProt Q9H7B4); test: as §1; type: cell-based; method in brief: as §2
[18] = target: Ribosomal protein S6 kinase alpha-6 (Homo sapiens, UniProt Q9UK32); test: Inhibition of RSK4 (unknown origin)
[19] = target: Protein arginine N-methyltransferase 6 (Homo sapiens) (UniProt Q96LA8); test: Inhibition of PRMT6 (unknown origin)
[20] = target: High affinity nerve growth factor receptor (Homo sapiens, UniProt P04629); test: Inhibition of human TRK-A
[21] = Kinetic solubility of the compound at pH 6.5; type: physicochemical; details: buffer, read-out: Kinetic_solubility
[22] = target: T1, Histone-lysine N-methyltransferase SMYD3 (Homo sapiens); test: Binding affinity to recombinant human SMYD3 expressed in Escherichia coli assessed as fold change at varying MAP3K2 substrate concentration of upto 150 uM with 10 fold Km concentration by scintillation proximity assay
Method in brief: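 SPA, 10 nM SMYD3 methylating biotinylated MAP3K2 249–273 peptide with 3H-SAM in 20 mM Tris pH 9, 2.5 mM DTT, 0.01% Triton X-100; 40 min, 23 °C, GuHCl quench.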

[23] = target: Histone-lysine N-methyltransferase SUV39H2 (Homo sapiens) (UniProt Q9H5I1); test: Inhibition of SUV39H2 (unknown origin)
[24] = target: Protein arginine N-methyltransferase 5 (Homo sapiens) (UniProt O14744); test: Inhibition of PRMT5 (unknown origin)
Hs746T = test: Antiproliferative activity against human Hs746T cells assessed as inhibition of cell viability measured for 3 to 5 days by alamar blue staining based assay; type: functional
PaTu 8988t = test: Antiproliferative activity against human PaTu 8988t cells assessed as inhibition of cell viability measured for 3 to 5 days by alamar blue staining based assay; type: functional

Chain of Histone-lysine N-methyltransferase NSD3 (Homo sapiens) (Q9BZ95 whole entry): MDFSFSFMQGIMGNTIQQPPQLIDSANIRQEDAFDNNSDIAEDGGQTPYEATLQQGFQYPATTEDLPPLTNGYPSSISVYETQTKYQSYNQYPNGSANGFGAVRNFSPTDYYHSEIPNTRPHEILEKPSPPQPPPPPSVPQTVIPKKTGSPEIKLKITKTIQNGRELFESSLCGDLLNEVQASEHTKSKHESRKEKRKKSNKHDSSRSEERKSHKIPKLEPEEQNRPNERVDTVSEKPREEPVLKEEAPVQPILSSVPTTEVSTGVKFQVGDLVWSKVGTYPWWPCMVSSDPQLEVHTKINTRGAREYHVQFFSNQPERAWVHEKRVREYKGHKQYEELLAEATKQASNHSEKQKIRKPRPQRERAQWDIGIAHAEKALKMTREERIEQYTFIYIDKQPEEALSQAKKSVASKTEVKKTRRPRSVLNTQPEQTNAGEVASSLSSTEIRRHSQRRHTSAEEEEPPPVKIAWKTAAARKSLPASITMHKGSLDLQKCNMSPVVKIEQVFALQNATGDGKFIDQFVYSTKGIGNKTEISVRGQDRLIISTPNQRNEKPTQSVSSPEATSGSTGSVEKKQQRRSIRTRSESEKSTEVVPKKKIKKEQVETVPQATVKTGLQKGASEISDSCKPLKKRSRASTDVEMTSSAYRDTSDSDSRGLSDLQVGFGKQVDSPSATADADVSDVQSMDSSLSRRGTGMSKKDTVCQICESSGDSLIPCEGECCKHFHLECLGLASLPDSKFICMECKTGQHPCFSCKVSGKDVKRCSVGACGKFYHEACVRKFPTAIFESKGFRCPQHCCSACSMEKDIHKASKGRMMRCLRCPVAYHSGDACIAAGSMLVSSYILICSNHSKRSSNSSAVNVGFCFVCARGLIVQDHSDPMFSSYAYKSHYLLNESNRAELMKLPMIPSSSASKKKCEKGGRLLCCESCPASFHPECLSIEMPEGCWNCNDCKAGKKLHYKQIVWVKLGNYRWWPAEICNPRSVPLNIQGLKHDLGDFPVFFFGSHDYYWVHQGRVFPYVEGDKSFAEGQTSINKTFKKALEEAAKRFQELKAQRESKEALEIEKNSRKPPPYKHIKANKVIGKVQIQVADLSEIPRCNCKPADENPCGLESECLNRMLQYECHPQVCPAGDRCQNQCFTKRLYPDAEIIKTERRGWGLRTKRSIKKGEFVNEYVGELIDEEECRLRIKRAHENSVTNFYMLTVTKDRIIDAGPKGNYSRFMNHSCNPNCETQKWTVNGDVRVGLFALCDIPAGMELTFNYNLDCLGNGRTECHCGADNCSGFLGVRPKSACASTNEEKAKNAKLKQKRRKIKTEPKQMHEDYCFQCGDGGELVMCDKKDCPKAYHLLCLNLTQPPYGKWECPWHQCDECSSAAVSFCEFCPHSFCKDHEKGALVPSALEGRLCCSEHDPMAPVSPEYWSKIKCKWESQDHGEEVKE
Chain of High affinity nerve growth factor receptor (P04629 whole entry): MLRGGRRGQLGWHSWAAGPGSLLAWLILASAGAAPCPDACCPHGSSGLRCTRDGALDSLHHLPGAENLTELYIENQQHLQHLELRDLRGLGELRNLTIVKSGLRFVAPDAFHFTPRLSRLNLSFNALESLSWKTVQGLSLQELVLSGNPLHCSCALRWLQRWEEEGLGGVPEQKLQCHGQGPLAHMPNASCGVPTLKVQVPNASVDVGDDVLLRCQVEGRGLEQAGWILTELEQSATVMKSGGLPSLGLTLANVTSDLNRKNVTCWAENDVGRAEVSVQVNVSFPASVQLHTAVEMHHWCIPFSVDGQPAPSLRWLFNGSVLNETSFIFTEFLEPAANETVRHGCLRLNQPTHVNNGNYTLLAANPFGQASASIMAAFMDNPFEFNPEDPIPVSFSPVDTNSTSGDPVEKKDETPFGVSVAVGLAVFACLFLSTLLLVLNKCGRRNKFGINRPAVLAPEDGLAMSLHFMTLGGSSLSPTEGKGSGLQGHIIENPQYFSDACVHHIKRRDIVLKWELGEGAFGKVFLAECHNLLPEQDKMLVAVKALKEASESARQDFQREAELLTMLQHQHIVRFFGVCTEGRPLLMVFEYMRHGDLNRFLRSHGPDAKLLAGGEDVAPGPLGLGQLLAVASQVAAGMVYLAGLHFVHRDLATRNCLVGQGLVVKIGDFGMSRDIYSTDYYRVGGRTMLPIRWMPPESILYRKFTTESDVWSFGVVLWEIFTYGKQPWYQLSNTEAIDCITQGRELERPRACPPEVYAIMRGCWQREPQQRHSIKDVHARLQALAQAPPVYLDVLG
Chain of Mitogen-activated protein kinase 14 (Q16539 whole entry): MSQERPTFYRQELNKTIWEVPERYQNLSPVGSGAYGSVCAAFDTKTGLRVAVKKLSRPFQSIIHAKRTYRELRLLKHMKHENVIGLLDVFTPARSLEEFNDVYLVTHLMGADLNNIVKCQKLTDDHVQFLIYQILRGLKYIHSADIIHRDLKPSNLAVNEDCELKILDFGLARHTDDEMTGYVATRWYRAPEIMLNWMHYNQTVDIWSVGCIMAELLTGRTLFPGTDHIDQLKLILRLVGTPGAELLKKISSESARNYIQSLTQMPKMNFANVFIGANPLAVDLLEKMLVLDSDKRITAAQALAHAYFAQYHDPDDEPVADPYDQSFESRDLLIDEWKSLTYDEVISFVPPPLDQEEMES
Chain of DNMT3B-DNMT3L complex (Homo sapiens) (Q9UJW3 whole entry, looked up, other chains not shown): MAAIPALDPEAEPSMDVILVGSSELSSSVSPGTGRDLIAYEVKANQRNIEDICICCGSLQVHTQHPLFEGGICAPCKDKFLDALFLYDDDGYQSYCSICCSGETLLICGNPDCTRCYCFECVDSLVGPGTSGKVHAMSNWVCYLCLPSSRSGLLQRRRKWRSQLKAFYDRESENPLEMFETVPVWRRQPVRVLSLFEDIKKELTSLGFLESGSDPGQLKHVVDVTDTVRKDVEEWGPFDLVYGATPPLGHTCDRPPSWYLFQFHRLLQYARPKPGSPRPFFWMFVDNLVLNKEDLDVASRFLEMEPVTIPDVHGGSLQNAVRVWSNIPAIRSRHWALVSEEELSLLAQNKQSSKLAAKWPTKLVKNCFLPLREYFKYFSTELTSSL
Chain of DNMT3A2/3L complex (Homo sapiens) (Q9UJW3 whole entry, looked up): as the sequence (Q9UJW3 whole entry, looked up, other chains not shown) above
Chain of DNMT3A2/3L complex (Homo sapiens) (Q9Y6K1 whole entry, looked up): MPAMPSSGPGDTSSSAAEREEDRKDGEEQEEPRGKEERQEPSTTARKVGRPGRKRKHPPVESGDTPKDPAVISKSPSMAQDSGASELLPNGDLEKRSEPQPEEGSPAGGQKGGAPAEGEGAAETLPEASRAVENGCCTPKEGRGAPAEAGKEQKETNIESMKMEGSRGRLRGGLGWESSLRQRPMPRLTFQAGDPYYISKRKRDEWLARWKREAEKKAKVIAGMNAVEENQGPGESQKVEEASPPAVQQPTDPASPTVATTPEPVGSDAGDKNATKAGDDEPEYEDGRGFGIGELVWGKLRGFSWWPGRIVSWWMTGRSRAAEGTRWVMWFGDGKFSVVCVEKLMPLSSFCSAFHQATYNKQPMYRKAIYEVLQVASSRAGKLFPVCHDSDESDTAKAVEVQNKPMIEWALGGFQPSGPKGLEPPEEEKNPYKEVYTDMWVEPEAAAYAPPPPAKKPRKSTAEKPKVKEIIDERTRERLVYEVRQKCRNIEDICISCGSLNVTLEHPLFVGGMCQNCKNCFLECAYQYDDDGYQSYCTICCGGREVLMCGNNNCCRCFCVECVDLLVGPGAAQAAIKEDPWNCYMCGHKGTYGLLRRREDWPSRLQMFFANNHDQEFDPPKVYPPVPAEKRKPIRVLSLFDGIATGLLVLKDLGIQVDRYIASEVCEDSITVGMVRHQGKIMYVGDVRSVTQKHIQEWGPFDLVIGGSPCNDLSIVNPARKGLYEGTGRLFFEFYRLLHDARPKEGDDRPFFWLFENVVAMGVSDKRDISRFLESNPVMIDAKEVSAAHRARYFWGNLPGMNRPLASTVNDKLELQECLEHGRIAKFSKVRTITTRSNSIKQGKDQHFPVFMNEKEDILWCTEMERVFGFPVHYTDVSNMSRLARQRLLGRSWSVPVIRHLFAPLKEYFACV
Chain of Histone-lysine N-methyltransferase SUV39H2 (Homo sapiens) (Q9H5I1 whole entry): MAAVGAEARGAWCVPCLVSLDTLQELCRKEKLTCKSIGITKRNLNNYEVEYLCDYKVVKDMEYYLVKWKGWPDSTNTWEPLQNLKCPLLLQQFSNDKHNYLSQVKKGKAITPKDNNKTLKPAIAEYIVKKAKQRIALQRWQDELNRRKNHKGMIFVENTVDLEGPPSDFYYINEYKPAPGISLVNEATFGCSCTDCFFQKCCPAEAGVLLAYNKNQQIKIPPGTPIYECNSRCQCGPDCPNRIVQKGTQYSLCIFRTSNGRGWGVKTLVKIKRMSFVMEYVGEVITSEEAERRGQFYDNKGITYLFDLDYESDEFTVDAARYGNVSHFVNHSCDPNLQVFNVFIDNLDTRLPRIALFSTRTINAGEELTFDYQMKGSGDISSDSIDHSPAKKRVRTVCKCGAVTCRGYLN
Chain of Protein arginine N-methyltransferase 5 (Homo sapiens) (O14744 whole entry): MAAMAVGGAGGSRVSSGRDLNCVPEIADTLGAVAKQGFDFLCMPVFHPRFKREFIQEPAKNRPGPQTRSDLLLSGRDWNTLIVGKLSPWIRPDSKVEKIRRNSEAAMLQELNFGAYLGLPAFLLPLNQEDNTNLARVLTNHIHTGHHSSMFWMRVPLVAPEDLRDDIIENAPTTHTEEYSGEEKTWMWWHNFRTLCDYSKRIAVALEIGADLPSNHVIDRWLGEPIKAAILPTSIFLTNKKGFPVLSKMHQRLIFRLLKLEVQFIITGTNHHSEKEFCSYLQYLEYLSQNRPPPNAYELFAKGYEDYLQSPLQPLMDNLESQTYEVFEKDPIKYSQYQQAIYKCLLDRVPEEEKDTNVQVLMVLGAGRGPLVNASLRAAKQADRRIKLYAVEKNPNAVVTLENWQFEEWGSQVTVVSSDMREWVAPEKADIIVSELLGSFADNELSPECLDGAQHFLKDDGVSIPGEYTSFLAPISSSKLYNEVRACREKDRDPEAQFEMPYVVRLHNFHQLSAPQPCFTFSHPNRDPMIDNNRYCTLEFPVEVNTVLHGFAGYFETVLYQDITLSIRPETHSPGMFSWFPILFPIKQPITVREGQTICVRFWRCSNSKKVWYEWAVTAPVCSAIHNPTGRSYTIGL

## C[C@H]1CC(=O)Nc2cc(C(=O)NCCC3CC3)ccc2N1C(=O)N1CC2CC2C1 (stereo not given in full)
[1]
  IC50: > 20 µM
[2]
  IC50: > 20 µM
MDA-MB-231
  IC50: > 10 µM
Homo sapiens
  inhibition: inactive
[3]
  IC50: > 20 µM
[4]
  IC50: > 20 µM
[5]
  IC50: > 20 µM
[6]
  inhibition: inactive
[7]
  IC50: > 20 µM
[8]
  IC50: > 10 µM
[9]
  -TdeltaS: -5 kcal/mol
  deltaS: 17 cal/mol.K
[10]
  inhibition: inactive
[11]
  inhibition: inactive
[12]
  Kd: 0.097 µM
[13]
  inhibition: inactive
SUD4
  IC50: > 10 µM
[14]
  IC50: > 20 µM
[15]
  inhibition: inactive
[16]
  inhibition: Dose-Dependent Effect
[17]
  IC50: 0.183 µM
[18]
  IC50: > 20 µM
[19]
  inhibition: inactive
[20]
  IC50: > 20 µM
[21]
  solubility kinetic: 363 µg/mL (≈ 915 µM)
[22]
  fold change (FC): 4
[23]
  inhibition: inactive
[24]
  inhibition: inactive
Hs746T
  IC50: > 10 µM
PaTu 8988t
  IC50: > 10 µM

— ChEMBL document CHEMBL5661986, “Discovery of the SMYD3 Inhibitor BAY-6035 Using Thermal Shift Assay (TSA)-Based High-Throughput Screening” (SLAS Discov, 2021)
